From ChEMBL document CHEMBL1153764, “A facile one-pot green synthesis and antibacterial activity of 2-amino-4H-pyrans and 2-amino-5-oxo-5,6,7,8-tetrahydro-4H-chromenes” (2009)
In brackets after ≈: the same amount, converted by molar mass.

How the values were obtained:
Format in all cases: functional
Escherichia coli [1] = experiment: Antibacterial activity against Escherichia coli MTCC 41 at 128 ug/ml after 16 hrs by disc diffusion method; conditions: MTCC 41, 16 h, read-out: IZ
Procedure, shortened: (§1)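 Disc diffusion zone-of-inhibition assay. The bacterial isolate was spread evenly over the surface of an agar plate. A filter disc loaded with a known amount of compound was placed on the surface, and the compound diffused into the surrounding agar. Plates were incubated 16 h until a bacterial lawn formed, and the zone of inhibition around the disc was then assessed.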

Pseudomonas putida [2] = experiment: Antibacterial activity against Pseudomonas putida MTCC 1072 at 64 ug/ml after 16 hrs by disc diffusion method; conditions: MTCC 1072, 16 h, read-out: IZ; procedure, shortened: as §1
Staphylococcus aureus [3] = experiment: Antibacterial activity against Staphylococcus aureus MTCC 1144 at 128 ug/ml after 16 hrs by disc diffusion method; conditions: MTCC 1144, 16 h, read-out: IZ; procedure, shortened: as §1
Pseudomonas putida [4] = experiment: Antibacterial activity against Pseudomonas putida MTCC 1072 at 128 ug/ml after 16 hrs by disc diffusion method; conditions: MTCC 1072, 16 h, read-out: IZ; procedure, shortened: as §1
Staphylococcus aureus [5] = experiment: Antibacterial activity against Staphylococcus aureus MTCC 1144 after 12 to 16 hrs
Procedure, shortened: (§2)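 Tube broth dilution MIC. Tubes were inoculated with the bacterial strain and incubated 12–16 h. Growth was scored visually: a turbid tube means growth, a clear tube means no growth. MIC is the lowest concentration with no growth.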

Escherichia coli [6] = experiment: Antibacterial activity against Escherichia coli MTCC 41 at 64 ug/ml after 16 hrs by disc diffusion method; conditions: MTCC 41, 16 h, read-out: IZ; procedure, shortened: as §1
Staphylococcus aureus [7] = experiment: Antibacterial activity against Staphylococcus aureus MTCC 1144 at 64 ug/ml after 16 hrs by disc diffusion method; conditions: MTCC 1144, 16 h, read-out: IZ; procedure, shortened: as §1
Pseudomonas putida [8] = experiment: Antibacterial activity against Pseudomonas putida MTCC 1072 after 12 to 16 hrs; procedure, shortened: as §2
Escherichia coli [9] = experiment: Antibacterial activity against Escherichia coli MTCC 41 after 12 to 16 hrs; procedure, shortened: as §2

Compound	zone of inhibition at 128 µg/mL (Escherichia coli [1]) [mm]	zone of inhibition at 64 µg/mL (Pseudomonas putida [2]) [mm]	zone of inhibition at 128 µg/mL (Staphylococcus aureus [3]) [mm]	zone of inhibition at 128 µg/mL (Pseudomonas putida [4]) [mm]	MIC (Staphylococcus aureus [5]) [µg/mL]	zone of inhibition at 64 µg/mL (Escherichia coli [6]) [mm]	zone of inhibition at 64 µg/mL (Staphylococcus aureus [7]) [mm]	MIC (Pseudomonas putida [8]) [µg/mL]	MIC (Escherichia coli [9]) [µg/mL]
CC1(C)CC(=O)C2=C(C1)OC(N)=C(C#N)C2c1ccccc1 (configuration not stated)	> 2	> 2	< 1	> 2	> 128	< 1	< 1	> 128	> 128
Cc1ccc(C2C(C#N)=C(N)OC3=C2C(=O)CC(C)(C)C3)cc1 (configuration not stated)	> 2	> 2	> 2	> 3	> 128	> 2	> 2	128 (≈ 415 µM)	> 128
CC1(C)CC(=O)C2=C(C1)OC(N)=C(C#N)C2c1cccc([N+](=O)[O-])c1 (configuration not stated)	> 3	< 1	> 3	> 3	128 (≈ 377 µM)	< 1	> 2	128 (≈ 377 µM)	128 (≈ 377 µM)
CC1(C)CC(=O)C2=C(C1)OC(N)=C(C#N)C2c1cccc(O)c1 (configuration not stated)	> 3	> 3	> 2	> 3	> 128	> 2	> 2	64 (≈ 206 µM)	128 (≈ 412 µM)
CCOC(=O)C1=C(C)OC(N)=C(C#N)C1c1ccccc1 (configuration not stated)	> 3	< 1	> 3	> 3	128 (≈ 450 µM)	> 3	< 1	128 (≈ 450 µM)	64 (≈ 225 µM)
CCOC(=O)C1=C(C)OC(N)=C(C#N)C1c1cccc(Cl)c1 (configuration not stated)	> 3	< 1	> 3	> 3	128 (≈ 402 µM)	< 1	< 1	128 (≈ 402 µM)	128 (≈ 402 µM)
COc1ccc(C2C(C#N)=C(N)OC3=C2C(=O)CC(C)(C)C3)cc1 (configuration not stated)	> 3	> 2	> 2	> 3	> 128	> 3	> 2	128 (≈ 395 µM)	64 (≈ 197 µM)
CCOC(=O)C1=C(C)OC(N)=C(C#N)C1c1ccc(OC)cc1 (configuration not stated)	> 3	< 1	> 3	> 3	128 (≈ 407 µM)	< 1	< 1	128 (≈ 407 µM)	128 (≈ 407 µM)
